# ChEMBL document CHEMBL1177643, “Synthesis, DNA-binding ability and anticancer activity of benzothiazole/benzoxazole-pyrrolo[2,1-c][1,4]benzodiazepine conjugates” (Bioorg Med Chem, 2010)
# Key:
# [1] = system: CAKI-1; assay: Growth inhibition of human Caki1 cells after 48 hrs by sulforhodamine B assay; type: functional; settings: CAKI-1, 48 h
# Summary of the method: (§1)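 Dose–response in each cell line over at least five concentrations at 10-fold dilutions, with 48 h continuous exposure and sulforhodamine B read-out.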
# [2] = system: KM12; assay: Growth inhibition of human KM12 cells after 48 hrs by sulforhodamine B assay; type: functional; settings: KM12, 48 h
# Summary of the method: (§2)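 Panel of 60 human cancer cell lines; for each compound, dose–response curves per cell line measured at a minimum of five concentrations at 10-fold dilutions. Cells exposed continuously to drug for 48 h, and growth was read out by sulforhodamine B staining.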
# [3] = system: Calf thymus DNA; assay: Binding affinity to calf thymus duplex-form DNA assessed as melting temperature at 1:5 compound/DNA ratio after 18 hrs; type: nucleic-acid assay; settings: Bos taurus
# [4] = system: SK-MEL-5; assay: Growth inhibition of human SK-MEL-5 cells after 48 hrs by sulforhodamine B assay; type: functional; settings: SK-MEL-5, 48 h; summary of the method: as §2
# [5] = system: COLO 205; assay: Growth inhibition of human COLO205 cells after 48 hrs by sulforhodamine B assay; type: functional; settings: COLO 205, 48 h; summary of the method: as §1
# [6] = system: OVCAR-5; assay: Growth inhibition of human OVCAR5 cells after 48 hrs by sulforhodamine B assay; type: functional; settings: OVCAR-5, 48 h; summary of the method: as §2
# [7] = system: SF-268; assay: Growth inhibition of human SF268 cells after 48 hrs by sulforhodamine B assay; type: functional; settings: SF-268, 48 h; summary of the method: as §2
# [8] = system: LOX IMVI; assay: Growth inhibition of human LOXIMVI cells after 48 hrs by sulforhodamine B assay; type: functional; summary of the method: as §2
# [9] = system: M14; assay: Growth inhibition of human M14 cells after 48 hrs by sulforhodamine B assay; type: functional; settings: M14, 48 h; summary of the method: as §2
# [10] = system: EKVX; assay: Growth inhibition of human EKVX cells after 48 hrs by sulforhodamine B assay; type: functional; summary of the method: as §1
# [11] = system: DU-145; assay: Growth inhibition of human DU145 cells after 48 hrs by sulforhodamine B assay; type: functional; settings: DU-145, 48 h; summary of the method: as §1
# [12] = system: HOP-92; assay: Growth inhibition of human HOP92 cells after 48 hrs by sulforhodamine B assay; type: functional; settings: HOP-92, 48 h; summary of the method: as §2
# [13] = system: SNB-19; assay: Growth inhibition of human SNB19 cells after 48 hrs by sulforhodamine B assay; type: functional; settings: SNB-19, 48 h; summary of the method: as §2
# [14] = system: SK-MEL-28; assay: Growth inhibition of human SK-MEL-28 cells after 48 hrs by sulforhodamine B assay; type: functional; settings: SK-MEL-28, 48 h; summary of the method: as §2
# [15] = system: OVCAR-4; assay: Growth inhibition of human OVCAR4 cells after 48 hrs by sulforhodamine B assay; type: functional; settings: OVCAR-4, 48 h; summary of the method: as §2
# [16] = system: NCI-H322M; assay: Growth inhibition of human NCI-H322M cells after 48 hrs by sulforhodamine B assay; type: functional; summary of the method: as §2
# [17] = system: UACC-257; assay: Growth inhibition of human UACC257 cells after 48 hrs by sulforhodamine B assay; type: functional; settings: UACC-257, 48 h; summary of the method: as §2
# [18] = system: UO-31; assay: Growth inhibition of human UO31 cells after 48 hrs by sulforhodamine B assay; type: functional; settings: UO-31, 48 h; summary of the method: as §2
# [19] = system: TK-10; assay: Growth inhibition of human TK10 cells after 48 hrs by sulforhodamine B assay; type: functional; settings: TK-10, 48 h; summary of the method: as §2
# [20] = system: HT-29; assay: Growth inhibition of human HT-29 cells after 48 hrs by sulforhodamine B assay; type: functional; settings: HT-29, 48 h; summary of the method: as §2
# [21] = system: A549; assay: Growth inhibition of human A549 cells after 48 hrs by sulforhodamine B assay; type: functional; settings: A549, 48 h; summary of the method: as §1
# [22] = system: HL-60; assay: Growth inhibition of human HL-60(TB) cells after 48 hrs by sulforhodamine B assay; type: functional; settings: HL-60, 48 h; summary of the method: as §2
# [23] = system: SNB-75; assay: Growth inhibition of human SNB75 cells after 48 hrs by sulforhodamine B assay; type: functional; settings: SNB-75, 48 h; summary of the method: as §2
# [24] = system: NCI-H23; assay: Growth inhibition of human NCI-H23 cells after 48 hrs by sulforhodamine B assay; type: functional; settings: NCI-H23, 48 h; summary of the method: as §2
# [25] = system: NCI-H522; assay: Growth inhibition of human NCI-H522 cells after 48 hrs by sulforhodamine B assay; type: functional; settings: NCI-H522, 48 h; summary of the method: as §2
# [26] = system: UACC-62; assay: Growth inhibition of human UACC62 cells after 48 hrs by sulforhodamine B assay; type: functional; settings: UACC-62, 48 h; summary of the method: as §2
# [27] = system: IGROV-1; assay: Growth inhibition of human IGROV1 cells after 48 hrs by sulforhodamine B assay; type: functional; settings: IGROV-1, 48 h; summary of the method: as §2
# [28] = system: BT-549; assay: Growth inhibition of human BT549 cells after 48 hrs by sulforhodamine B assay; type: functional; settings: BT-549, 48 h; summary of the method: as §1
# [29] = system: SR; assay: Growth inhibition of human SR cells after 48 hrs by sulforhodamine B assay; type: functional; summary of the method: as §2
# [30] = system: MCF7; assay: Growth inhibition of human MCF7 cells after 48 hrs by sulforhodamine B assay; type: functional; settings: MCF7, 48 h; summary of the method: as §2
# [31] = system: PC-3; assay: Growth inhibition of human PC3 cells after 48 hrs by sulforhodamine B assay; type: functional; settings: PC-3, 48 h; summary of the method: as §2
# [32] = system: HCT-15; assay: Growth inhibition of human HCT15 cells after 48 hrs by sulforhodamine B assay; type: functional; settings: HCT-15, 48 h; summary of the method: as §2
# [33] = system: SW-620; assay: Growth inhibition of human SW620 cells after 48 hrs by sulforhodamine B assay; type: functional; settings: SW-620, 48 h; summary of the method: as §2
# [34] = Growth inhibition of human […] cells after 48 hrs by sulforhodamine B assay; type: functional; summary of the method: as §2
# [35] = system: OVCAR-8; assay: Growth inhibition of human OVCAR8 cells after 48 hrs by sulforhodamine B assay; type: functional; settings: OVCAR-8, 48 h; summary of the method: as §2
# [36] = system: SF-295; assay: Growth inhibition of human SF295 cells after 48 hrs by sulforhodamine B assay; type: functional; settings: SF-295, 48 h; summary of the method: as §2
# [37] = system: T47D; assay: Growth inhibition of human T47D cells after 48 hrs by sulforhodamine B assay; type: functional; summary of the method: as §2
# [38] = system: MDA-MB-435; assay: Growth inhibition of human MDA-MB-435 cells after 48 hrs by sulforhodamine B assay; type: functional; settings: MDA-MB-435, 48 h; summary of the method: as §2
# [39] = system: HCC 2998; assay: Growth inhibition of human HCC2998 cells after 48 hrs by sulforhodamine B assay; type: functional; settings: HCC 2998, 48 h; summary of the method: as §2
# [40] = system: NCI/ADR-RES; assay: Growth inhibition of human NCI/ADR-RES cells after 48 hrs by sulforhodamine B assay; type: functional; summary of the method: as §2
# [41] = system: RXF 393; assay: Growth inhibition of human RXF393 cells after 48 hrs by sulforhodamine B assay; type: functional; settings: RXF 393, 48 h; summary of the method: as §2
# [42] = system: A498; assay: Growth inhibition of human A498 cells after 48 hrs by sulforhodamine B assay; type: functional; settings: A498, 48 h; summary of the method: as §1
# [43] = system: U-251; assay: Growth inhibition of human U251 cells after 48 hrs by sulforhodamine B assay; type: functional; settings: U-251, 48 h; summary of the method: as §2
# [44] = system: SK-OV-3; assay: Growth inhibition of human SKOV3 cells after 48 hrs by sulforhodamine B assay; type: functional; settings: SK-OV-3, 48 h; summary of the method: as §2
# [45] = system: K562; assay: Growth inhibition of human K562 cells after 48 hrs by sulforhodamine B assay; type: functional; settings: K562, 48 h; summary of the method: as §2
# [46] = system: HOP-62; assay: Growth inhibition of human HOP62 cells after 48 hrs by sulforhodamine B assay; type: functional; settings: HOP-62, 48 h; summary of the method: as §2
# [47] = system: HCT-116; assay: Growth inhibition of human HCT116 cells after 48 hrs by sulforhodamine B assay; type: functional; settings: HCT-116, 48 h; summary of the method: as §2
# [48] = system: SK-MEL-2; assay: Growth inhibition of human SK-MEL-2 cells after 48 hrs by sulforhodamine B assay; type: functional; settings: SK-MEL-2, 48 h; summary of the method: as §2
# [49] = system: 786-0; assay: Growth inhibition of human 786-0 cells after 48 hrs by sulforhodamine B assay; type: functional; settings: 786-0, 48 h; summary of the method: as §1
# [50] = system: ACHN; assay: Growth inhibition of human ACHN cells after 48 hrs by sulforhodamine B assay; type: functional; summary of the method: as §1
# [51] = system: NCI-H226; assay: Growth inhibition of human NCI-H226 cells after 48 hrs by sulforhodamine B assay; type: functional; settings: NCI-H226, 48 h; summary of the method: as §2
# [52] = system: Hs-578T; assay: Growth inhibition of human Hs 578T cells after 48 hrs by sulforhodamine B assay; type: functional; summary of the method: as §2
# [53] = system: NCI-H460; assay: Growth inhibition of human NCI-H460 cells after 48 hrs by sulforhodamine B assay; type: functional; settings: NCI-H460, 48 h; summary of the method: as §2
# [54] = system: MDA-MB-231; assay: Growth inhibition of human MDA-MB-231 cells after 48 hrs by sulforhodamine B assay; type: functional; settings: MDA-MB-231, 48 h; summary of the method: as §2
# [55] = system: SN12C; assay: Growth inhibition of human SN12C cells after 48 hrs by sulforhodamine B assay; type: functional; summary of the method: as §2
# [56] = system: OVCAR-3; assay: Growth inhibition of human OVCAR-3 cells after 48 hrs by sulforhodamine B assay; type: functional; settings: OVCAR-3, 48 h; summary of the method: as §2
# [57] = system: MOLT-4; assay: Growth inhibition of human MOLT4 cells after 48 hrs by sulforhodamine B assay; type: functional; settings: MOLT-4, 48 h; summary of the method: as §2
# [58] = system: Malme-3M; assay: Growth inhibition of human MALME-3M cells after 48 hrs by sulforhodamine B assay; type: functional; summary of the method: as §2
# [59] = system: SF-539; assay: Growth inhibition of human SF539 cells after 48 hrs by sulforhodamine B assay; type: functional; settings: SF-539, 48 h; summary of the method: as §2
# [60] = system: CCRF-CEM; assay: Growth inhibition of human CCRF-CEM cells after 48 hrs by sulforhodamine B assay; type: functional; summary of the method: as §1
structure (smiles),measurement,setting,value
COc1cc2c(cc1OCCCCCOc1ccc(-c3nc4ccccc4s3)cc1)N=C[C@@H]1CCCN1C2=O,GI50,[1],0.513 µM
same,GI50,[2],1.55 µM
same,ΔTm,[3],4.3 °C
same,GI50,[4],0.339 µM
same,GI50,[5],0.389 µM
same,GI50,[6],0.661 µM
same,GI50,[7],3.24 µM
same,GI50,[8],0.24 µM
same,GI50,[9],0.324 µM
same,GI50,[10],1.55 µM
same,GI50,[11],0.355 µM
same,GI50,[12],0.269 µM
same,GI50,[13],2.95 µM
same,GI50,[14],3.89 µM
same,GI50,[15],2.14 µM
same,GI50,[16],1.95 µM
same,GI50,[17],2.24 µM
same,GI50,[18],0.724 µM
same,GI50,[19],3.47 µM
same,GI50,[20],0.457 µM
same,GI50,[21],2.57 µM
same,GI50,[22],0.562 µM
same,GI50,[23],1.2 µM
same,GI50,[24],0.891 µM
same,GI50,[25],0.55 µM
same,GI50,[26],1.17 µM
same,GI50,[27],2.69 µM
same,GI50,[28],0.229 µM
same,GI50,[29],0.0191 µM
same,GI50,[30],0.331 µM
same,GI50,[31],0.234 µM
same,GI50,[32],0.933 µM
same,GI50,[33],1.02 µM
same,GI50,[34],0.398 µM
same,GI50,[35],0.813 µM
same,GI50,[36],0.776 µM
same,GI50,[37],0.234 µM
same,GI50,[38],1.38 µM
same,GI50,[39],0.631 µM
same,GI50,[40],1.12 µM
same,GI50,[41],0.2 µM
same,GI50,[42],2.24 µM
same,GI50,[43],0.457 µM
same,GI50,[44],2.57 µM
same,GI50,[45],0.363 µM
same,GI50,[46],0.407 µM
same,GI50,[47],0.347 µM
same,GI50,[48],1.55 µM
same,GI50,[49],0.263 µM
same,GI50,[50],1.1 µM
same,GI50,[51],1.51 µM
same,GI50,[52],1.32 µM
same,GI50,[53],0.347 µM
same,GI50,[54],0.263 µM
same,GI50,[55],0.813 µM
same,GI50,[56],0.741 µM
same,GI50,[57],0.282 µM
same,GI50,[58],1.23 µM
same,GI50,[59],0.479 µM
same,GI50,[60],0.269 µM
